Assay outcomes as filed in PubChem.
In the library only some 3.7% were active in any assay of this set; here they are far more common.
F508del corr = F508del CFTR correction, initial screen, CFBE line, single point; CFBE cells, YFP halide quenching; stimulated with forskolin plus potentiator P3; % fluorescence drop versus neutral controls; activity (quench increase), % at 7.58 µM; 0.36% of 350,000 active;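 active means mean added fluorescence quench of at least 8% versus neutral control, with both replicates also reaching 8%; inconclusive means only one of the mean or replicate conditions met; inactive means mean below 8% and not both replicates reaching 8%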;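 further: cells transiently co-express mutant CFTR-F508del with the halide-sensitive YFP; corrector assay measuring rescue of mutant channel to the surface after 24 h compound exposure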
E-sel inducer = E-selectin induction in HUVECs, primary screen, imaging, HUVEC, immunofluorescence imaging, single point; P16581; normalized: neutral wells 0, TNF-alpha wells 100; activation, % at 7.58 µM; 0.37% of 260,000 active;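 active means mean E-selectin-positive cell signal at least 10% of the positive control, reached in at least 60% of replicates, without over 20% cell loss; inconclusive means no rule given, readout overlaps actives, possibly toxicity-flagged; inactive means the rest, including those meeting only one limit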
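Assay system: HUVEC, human umbilical vein endothelial cells / Amount: 3,000 HUVEC/well / Controls: TNF-alpha positive control, DMSO neutral control / Compound dosing: single concentration / Medium: EGM-2 over gelatin coat / Evaluation: percent E-selectin-positive cells / Signal: immunofluorescence imaging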
FGF22 binding = binders of human FGF22 protein, primary screen, FGF22 synaptogenesis inhibitor project, biophysical, thermal shift, single point | activity (Tm shift, normalised), % at 9.99 µM | 1.5% of 340,000 active | recombinant FGF22 thermal shift, SYPRO orange fluorescence; percent of sucrose octasulfate shift, DMSO zero | Fibroblast growth factor 22 (Homo sapiens), Q9HCT0;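 active means mean Tm shift, scaled 0 neutral to 100 positive control, at about 1.3% or above, every replicate too, limit read from the data; inconclusive means no clear call, values can overlap the other calls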
ERAP1 inh = human ERAP1 aminopeptidase inhibitors, primary screen, biochemical, single point, plate reader; Endoplasmic reticulum aminopeptidase 1 (Homo sapiens), Q9NZ08; 0.15% of 340,000 active; inhibition, % at 10.7 µM; recombinant ERAP1, Leu-AMC fluorescence, 60 min; AID 652197, 2013;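 active means mean replicate inhibition of at least 30%, or all replicates individually reaching that 30% level; inactive means mean below 30% and not every replicate reaching it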;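 further: 0% = neutral control wells and 100% = L-leucinethiol positive control wells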
Target sequence (Q9NZ08 whole entry, looked up): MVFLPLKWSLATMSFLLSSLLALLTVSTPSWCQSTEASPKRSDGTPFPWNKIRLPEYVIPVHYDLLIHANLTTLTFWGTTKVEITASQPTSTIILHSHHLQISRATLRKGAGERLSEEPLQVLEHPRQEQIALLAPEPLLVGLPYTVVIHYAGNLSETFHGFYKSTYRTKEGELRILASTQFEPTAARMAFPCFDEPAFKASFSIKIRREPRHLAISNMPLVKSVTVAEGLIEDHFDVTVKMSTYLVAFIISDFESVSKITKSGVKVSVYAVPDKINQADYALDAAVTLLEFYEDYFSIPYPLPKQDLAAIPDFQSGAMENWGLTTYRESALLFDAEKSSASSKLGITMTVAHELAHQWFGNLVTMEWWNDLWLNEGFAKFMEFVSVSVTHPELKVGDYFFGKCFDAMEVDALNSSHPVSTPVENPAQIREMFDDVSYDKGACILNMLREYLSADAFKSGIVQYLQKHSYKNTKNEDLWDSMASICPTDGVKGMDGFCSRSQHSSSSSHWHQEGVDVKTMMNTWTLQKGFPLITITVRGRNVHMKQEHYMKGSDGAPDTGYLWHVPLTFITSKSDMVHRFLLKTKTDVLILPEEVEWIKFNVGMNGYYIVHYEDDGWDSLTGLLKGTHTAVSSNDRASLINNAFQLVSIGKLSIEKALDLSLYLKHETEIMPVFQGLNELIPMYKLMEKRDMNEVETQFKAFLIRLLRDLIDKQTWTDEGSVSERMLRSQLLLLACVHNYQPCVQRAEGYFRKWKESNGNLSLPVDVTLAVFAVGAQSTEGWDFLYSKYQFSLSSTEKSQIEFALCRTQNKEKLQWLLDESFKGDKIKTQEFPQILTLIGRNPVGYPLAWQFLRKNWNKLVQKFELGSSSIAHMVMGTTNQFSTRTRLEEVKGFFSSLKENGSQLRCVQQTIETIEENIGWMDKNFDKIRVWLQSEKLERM
DENV2 CPE = inhibitors of DENV2 cytopathic effect, primary screen, cell-based, plate reader, single concentration | DENV2-infected cells, cytopathic effect rescue | CPE inhibition, % at 9.99 µM | 1.7% of 350,000 active; in the data active means CPE inhibition above about 20%, passing the limit was not always enough; inconclusive means no clear call, values can overlap the other calls; tested in BHK-21 cells;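 further: 0% = median of neutral control wells and 100% = median of positive control wells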
Active calls of the source: *; u = inconclusive; x = no result given.

SMILES	F508del corr	E-sel inducer	FGF22 binding	ERAP1 inh	DENV2 CPE
C[C@@H]1CN([C@@H](C)CO)C(=O)c2cc(NC(=O)Cc3ccccc3)ccc2O[C@@H]1CN(C)S(=O)(=O)c1ccc(Cl)cc1	1	-14	-1	-1	-2
C=CCC(NC(=O)c1ccc(C#N)cc1)C(=O)NCCC (configuration not stated)	-1	0	0	x	49*
Cc1ccc(N(C(=O)c2nsc(Cl)c2Cl)C(C(=O)NC2CCCC2)c2ccc(O)cc2)cc1C (configuration not stated)	-6	x	0	0	84*
COc1ccc(S(=O)(=O)Nc2cc3c4c(c2)CC(=O)N4CCC3)cc1OC	1	0	0	4	-3
COc1ccc(NC(=O)C2(C)Cc3c(-c4ccc5c(c4)OCO5)ccnc3O2)cn1 (configuration not stated)	-2	1	44*	-3	8
O=C1C(SCCO)=C(SCCO)C(=O)c2ccccc21	10*	10	0	9	1
O=C(NC(C(=O)N1CCCC1C(=O)NC1CCCC1)c1ccccc1)c1cccs1 (configuration not stated)	0	0	0	0	47*
C[C@@H]1CCCCO[C@H](CN(C)CC2CC2)[C@H](C)CN([C@@H](C)CO)C(=O)c2cc(NC(=O)Nc3cccc4ccccc34)ccc2O1	1	0	0	x	-3
O=C1c2ccccc2C(=O)N1CCN1CCOCC1	0	2	0	x	10
OC(CN1CCC(Cc2ccccc2)CC1)C(F)(F)F (configuration not stated)	-1	x	0	-2	-9
CO[C@@H]1CN(C)C(=O)c2cc(NC(=O)Nc3ccccc3)ccc2OC[C@@H](C)NC[C@@H]1C	x	0	0	-1	4
COc1ccc(CN(C)C[C@H]2OCCCC[C@@H](C)Oc3ccc(NS(=O)(=O)c4cn(C)cn4)cc3C(=O)N([C@H](C)CO)C[C@@H]2C)cc1	-2	0	1	-5	52*
Fc1ccc(CCN2CCN=C2Nc2ccccc2)cc1	3	0	0	0	124*
COc1ccc(NC(=O)Nc2cccc3c2O[C@H](CN(C)Cc2ccc(C(F)(F)F)cc2)[C@@H](C)CN([C@H](C)CO)C3=O)cc1	-1	0	-1	0	22*
O=C(CN1CCN(Cc2ccccc2)CC1)N1N=CCC1c1ccccc1 (configuration not stated)	3	x	0	-2	2
Cc1ccc2c(c1)sc(=NC(=O)c1cccs1)n2C	1	x	43*	10	x
C[C@@H]1CN([C@H](C)CO)C(=O)Cc2cc(NC(=O)c3ccncc3)ccc2O[C@H]1CN(C)S(C)(=O)=O	0	447*	0	2	10
C[C@@H](NC(=O)[C@@H]1[C@@H](CO)[C@@H]2Cn3c(ccc(-c4ccccc4)c3=O)[C@@H]2N1C)c1ccccc1	4	0	0	0	-3
COc1ccc(CN(C)C[C@@H]2Oc3ccc(NS(C)(=O)=O)cc3C(=O)N([C@@H](C)CO)C[C@H]2C)cc1	-2	-9	0	1	10
CCC(=O)N1C[C@@H](C)[C@@H](OC)CN(C)C(=O)c2cc(NC(=O)CC(F)(F)F)ccc2OC[C@@H]1C	-1	0	0	-3	6
C[C@@H]1CN([C@@H](C)CO)C(=O)Cc2cc(NC(=O)Nc3ccc(C(F)(F)F)cc3)ccc2O[C@H]1CN(C)C(=O)Nc1ccc(C(F)(F)F)cc1	0	0	0	-4	53*
O=C(Cc1cccnc1)N1CC(=O)N2[C@H](CO)[C@@H](c3ccc(C4=CCCC4)cc3)[C@@H]2C1	-2	0	x	0	-3
O=C(C[C@H]1CC[C@H]2[C@@H](COC[C@@H](O)CN2S(=O)(=O)c2cccc(F)c2)O1)NC1CCC1	-1	0	0	0	10
CCN1C(=O)N[C@@H](CCc2ccccc2)[C@H](C(=O)OC)[C@H]1C	1	0	0	x	-1
